# Laboratory results taken from ChEMBL document CHEMBL3286129, “Optimization of peptidomimetic boronates bearing a P3 bicyclic scaffold as proteasome inhibitors” (Eur J Med Chem, 2014).
# Active and inactive are the calls of the source. No cut-off for these calls is given here.
# Legend:
# NCI-H460 = assay: Growth inhibition of human NCI-H460 cells; format: functional
# NCI-H522 = assay: Growth inhibition of human NCI-H522 cells; format: functional
# COLO 205 = assay: Growth inhibition of human COLO205 cells; format: functional
# HT-29 = assay: Growth inhibition of human HT-29 cells; format: functional
# [1] = Growth inhibition of human SF539 cells; format: functional
# SNB-75 = assay: Growth inhibition of human SNB75 cells; format: functional
# [2] = Growth inhibition of human LOXIMVI cells; format: functional; conditions: LOX IMVI
# Malme-3M = assay: Growth inhibition of human MALME-3M cells; format: functional
# SK-MEL-28 = assay: Growth inhibition of human SK-MEL-28 cells; format: functional
# SK-MEL-5 = assay: Growth inhibition of human SK-MEL-5 cells; format: functional
# [3] = Growth inhibition of human UACC257 cells; format: functional; conditions: UACC-257
# IGROV-1 = assay: Growth inhibition of human IGROV1 cells; format: functional
# [4] = Growth inhibition of human OVCAR3 cells; format: functional; conditions: OVCAR-3
# [5] = Growth inhibition of human OVCAR4 cells; format: functional
# [6] = Growth inhibition of human NCI-ADR-RES cells; format: functional
# 786-0 = assay: Growth inhibition of human 786-0 cells; format: functional
# ACHN = assay: Growth inhibition of human ACHN cells; format: functional
# TK-10 = assay: Growth inhibition of human TK10 cells; format: functional
# [7] = Growth inhibition of human UO31 cells; format: functional; conditions: UO-31
# MCF7 = assay: Growth inhibition of human MCF7 cells; format: functional
# [8] = Growth inhibition of human BT549 cells; format: functional
# [9] = target: T1, Proteasome Macropain subunit MB1 (Homo sapiens) (UniProt P28074); assay: Inhibition of chymotrypsin-like activity of 20S proteasome in human erythrocytes using Suc-Leu-Leu-Val-Tyr-AMC as substrate at 20 uM by fluorescence assay relative to control
# T1 sequence (whole entry): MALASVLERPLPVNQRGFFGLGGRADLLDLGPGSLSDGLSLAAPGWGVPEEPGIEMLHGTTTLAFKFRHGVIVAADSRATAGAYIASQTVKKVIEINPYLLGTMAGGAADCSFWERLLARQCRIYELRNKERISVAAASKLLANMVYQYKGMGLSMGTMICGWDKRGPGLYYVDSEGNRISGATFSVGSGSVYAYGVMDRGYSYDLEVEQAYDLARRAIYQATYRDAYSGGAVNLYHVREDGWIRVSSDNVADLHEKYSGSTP
# Summary of the method: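 Single inhibitor concentration, equivalent DMSO as negative control. AMC fluorescence read at ex 380/em 460 nm; percent inhibition of ChT-L activity.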
# [10] = target: T2, Proteasome Macropain subunit MB1 (Homo sapiens, UniProt P28074); assay: Inhibition of chymotrypsin-like activity of 20S proteasome in human erythrocytes using Suc-Leu-Leu-Val-Tyr-AMC as substrate by fluorescence assay; conditions: read-out: Ki
# T2 sequence (P28074 whole entry): T1 sequence (whole entry)
# [11] = target: Proteasome Macropain subunit (Homo sapiens) (UniProt P49721); assay: Inhibition of trypsin-like activity of 20S proteasome in human erythrocytes using Boc-Leu-Arg-Arg-AMC as substrate by fluorescence assay; format: cell-based
# Proteasome Macropain subunit (Homo sapiens), sequence (P49721 whole entry): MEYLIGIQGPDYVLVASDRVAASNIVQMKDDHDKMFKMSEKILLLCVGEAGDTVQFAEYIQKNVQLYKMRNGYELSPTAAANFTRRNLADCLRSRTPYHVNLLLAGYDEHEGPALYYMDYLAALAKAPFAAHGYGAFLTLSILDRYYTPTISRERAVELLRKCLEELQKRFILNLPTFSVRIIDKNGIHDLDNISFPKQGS
# Summary of the method: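 Human 20S proteasome 0.0025 mg/mL at 30 °C in 50 mM Tris pH 7.4, 50 mM NaCl, 0.5 mM EDTA, 0.03% SDS, 7.5% DMSO. Varied inhibitor concentrations; AMC release monitored continuously for 10 min, ex 380/em 460 nm. Ki derived from progress-curve IC50 fit.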
# Chymotrypsinogen A = Chymotrypsinogen A (Bos taurus, UniProt P00766); assay: Inhibition of bovine pancreatic alpha-chymotrypsin using Suc-Leu-Leu-Val-Tyr-AMC as substrate by fluorescence assay; conditions: read-out: Ki
# Summary of the method: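 Enzyme incubated at 20 °C in 50 mM Tris pH 8.0, 100 mM NaCl, 5 mM EDTA, 7.5% DMSO with varied inhibitor concentrations. Substrate hydrolysis followed for 10 min. Ki from progress curves; mean of three determinations.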
# [12] = Cytotoxicity against human leukemia cells assessed as cell growth at 10 uM relative to control; format: functional; conditions: read-out: Activity
# Summary of the method: (§1)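 Single-concentration screen against a panel of human cancer cell lines. Each value is the mean percent growth across the cell lines of that tumour subpanel.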
# [13] = Cytotoxicity against human NSCLC cells assessed as cell growth at 10 uM relative to control; format: functional; conditions: read-out: Activity; summary of the method: as §1
# [14] = Cytotoxicity against human prostate cancer cells assessed as cell growth at 10 uM relative to control; format: functional; conditions: Cancer cell lines, read-out: Activity; summary of the method: as §1
# [15] = Cytotoxicity against human breast cancer cells assessed as cell growth at 10 uM relative to control; format: functional; conditions: Cancer cell lines, read-out: Activity; summary of the method: as §1
# [16] = Growth inhibition of human MOLT4 cells; format: functional
# SR = assay: Growth inhibition of human SR cells; format: functional
# HOP-62 = assay: Growth inhibition of human HOP62 cells; format: functional
# [17] = Growth inhibition of human HOP92 cells; format: functional
# NCI-H226 = assay: Growth inhibition of human NCI-H226 cells; format: functional
# [18] = read-out: LC50 (the source's name)
smiles,measurement,setting,value
CC(C)C[C@H](NC(=O)CCn1ccc2ccc(Br)cc2c1=O)B(O)O,GI50,NCI-H460,3.18 µM
same,LC50,NCI-H460,> 100 µM
same,TGI,NCI-H460,> 100 µM
same,GI50,NCI-H522,0.3 µM
same,LC50,NCI-H522,> 100 µM
same,TGI,NCI-H522,2.25 µM
same,GI50,COLO 205,0.85 µM
same,TGI,COLO 205,> 100 µM
same,CC50,COLO 205; [18],> 100 µM
same,GI50,HT-29,0.45 µM
same,LC50,HT-29,> 100 µM
same,TGI,HT-29,> 100 µM
same,GI50,[1]; SF-539,0.21 µM
same,TGI,[1]; SF-539,0.6 µM
same,CC50,"[1]; SF-539, read-out: LC50 (the source's name)",> 100 µM
same,GI50,SNB-75,0.46 µM
same,LC50,SNB-75,> 100 µM
same,TGI,SNB-75,3.82 µM
same,GI50,[2],0.22 µM
same,TGI,[2],0.61 µM
same,GI50,Malme-3M,0.68 µM
same,TGI,Malme-3M,7.95 µM
same,CC50,Malme-3M; [18],> 100 µM
same,GI50,SK-MEL-28,0.52 µM
same,TGI,SK-MEL-28,29.7 µM
same,CC50,SK-MEL-28; [18],> 100 µM
same,GI50,SK-MEL-5,0.37 µM
same,LC50 (concentration killing 50% of cells),SK-MEL-5,82.5 µM
same,TGI,SK-MEL-5,3.11 µM
same,GI50,[3],0.73 µM
same,TGI,[3],2.86 µM
same,GI50,IGROV-1,5.1 µM
same,LC50,IGROV-1,> 100 µM
same,TGI,IGROV-1,> 100 µM
same,GI50,[4],0.33 µM
same,LC50 (concentration killing 50% of cells),[4],10.6 µM
same,TGI,[4],1.21 µM
same,GI50,[5]; OVCAR-4,2.06 µM
same,TGI,[5]; OVCAR-4,> 100 µM
same,CC50,"[5]; OVCAR-4, read-out: LC50 (the source's name)",> 100 µM
same,GI50,[6],17.4 µM
same,LC50,[6],> 100 µM
same,TGI,[6],> 100 µM
same,GI50,786-0,0.82 µM
same,TGI,786-0,> 100 µM
same,CC50,786-0; [18],> 100 µM
same,GI50,ACHN,0.41 µM
same,TGI,ACHN,> 100 µM
same,CC50,ACHN; [18],> 100 µM
same,GI50,TK-10,0.37 µM
same,LC50,TK-10,> 100 µM
same,TGI,TK-10,15.6 µM
same,GI50,[7],0.98 µM
same,LC50,[7],> 100 µM
same,TGI,[7],15.4 µM
same,GI50,MCF7,0.39 µM
same,TGI,MCF7,> 100 µM
same,CC50,MCF7; [18],> 100 µM
same,GI50,[8]; BT-549,0.36 µM
same,TGI,[8]; BT-549,4.32 µM
same,CC50,"[8]; BT-549, read-out: LC50 (the source's name)",> 100 µM
same,inhibition,[9],> 40%
same,Ki,[10],0.06 µM
same,inhibition,[11],inactive
same,Ki,Chymotrypsinogen A,23.7 µM
same,growth at 10 µM,[12],0.02%
same,growth at 10 µM,[13],8.79%
same,growth at 10 µM,[14],34.5%
same,growth at 10 µM,[15],2.31%
same,GI50,[16]; MOLT-4,0.31 µM
same,TGI,[16]; MOLT-4,> 100 µM
same,CC50,"[16]; MOLT-4, read-out: LC50 (the source's name)",> 100 µM
same,GI50,SR,0.26 µM
same,TGI,SR,11.6 µM
same,CC50,SR; [18],> 100 µM
same,GI50,HOP-62,2.63 µM
same,TGI,HOP-62,9.29 µM
same,CC50,HOP-62; [18],> 100 µM
same,GI50,[17]; HOP-92,1.34 µM
same,TGI,[17]; HOP-92,5.61 µM
same,CC50,"[17]; HOP-92, read-out: LC50 (the source's name)",> 100 µM
same,GI50,NCI-H226,0.19 µM
same,TGI,NCI-H226,0.42 µM
same,CC50,NCI-H226; [18],0.95 µM
